STAT1 inh = STAT1 signaling inhibitors, primary screen, cell-based, HTS, luciferase reporter; NIH 3T3 STAT1-luciferase reporter, IFN-gamma, luminescence; 0.35% of 200,000 active; inhibition, % at 5.5 µM;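 active = inhibition above a set limit, the mean inhibition across all tested compounds plus 3 SD, cut at about 34% in these data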;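 also: 0% = IFN-gamma with DMSO and 100% = IFN-gamma with 300 µM nifuroxazide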
STAT3 inh-1 = IL-6 driven STAT3 reporter inhibitors, primary screen, U3A cells, luciferase, luminescence, MLSCN library; IL-6 STAT3-luciferase reporter; host cell line lacks STAT1; inhibition, % at 5.5 µM; 0.89% of 190,000 active; AID 862, 2007;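 active = inhibition above the mean inhibition across all screened compounds plus 3 SD, cut at about 44% in these data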;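 also: 0% = DMSO only wells and 100% = 100 µM nifuroxazide control wells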
PPC-1+TRAIL kill = compounds killing PPC-1 cancer cells with TRAIL present, primary screen, TRAIL potentiator project, ATPLite luminescence, uHTS | PPC-1 cells + TRAIL, ATPLite viability luminescence | cell killing (% activity), % at 4 µM or 5 µM | 0.41% of 220,000 active;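 active = cell killing above 50% in the first pass at 4 µM, then a duplicate retest at 5 µM averaging 50% or more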;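 also: plate controls were cells with TRAIL plus DMSO for no effect and medium-only wells lacking cells for full effect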
Lipid droplet = inhibitors of hepatocyte lipid droplet formation, primary screen, imaging, high-throughput imaging, BODIPY stain | AML12 mouse hepatocytes, oleate lipid droplets | inhibition, % at 6.5 µM | 0.4% of 240,000 active | AID 1656, 2009;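 active = lipid droplet intensity inhibited by at least 50%, with more than 500 cells counted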
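material = mouse AML12 hepatocyte cell line, fixed after treatment | also added = 100 µM oleic acid challenge | doses = compound at 6.5 µM only | schedule = overnight exposure | technique = Image-based BODIPY and DAPI two-channel analysis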
Platelet DG rel = inhibitors of platelet dense granule secretion, primary screen, cell-based, MLPCN, human platelets | human platelet-rich plasma, SFLLRN dense granule ATP release, luminescence | inhibition, %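 (compounds screened at 7.5 µM in platelet-rich plasma)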 | 0.22% of 300,000 active | AID 1663, 2009;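 active = mean replicate score, as percent of positive control, at or above 50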
H9c2 TAG inh = inhibitors of triacylglycerol accumulation, primary screen, cell-based, uHTS, fluorescence, H9c2; H9c2 cells, Nile Red lipid (TAG) fluorescence; cells loaded with 200 µM oleic acid; inhibition, % at 12.5 µM; 0.66% of 230,000 active; AID 651582, 2012;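 active = pattern-corrected inhibition of lipid staining of at least 50% with the nuclear-stain viability signal not falling by more than 50%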;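 also: 0% = DMSO wells and 100% = triacsin C control wells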
STAT3 inh-2 = STAT3 reporter inhibitors, retest of hits, confirmation, U3A cells, luciferase, luminescence. shares compounds with STAT3 inh-1. IL-6 STAT3 luciferase reporter; cell line lacks STAT1. inhibition, % at 5.7 µM. 45% of 1,200 active. AID 1265, 2008;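 active = inhibition above the hit cutoff computed for the primary STAT3 screen, cut at about 44% in these data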;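 also: 0% = IL-6 plus DMSO and 100% = IL-6 plus nifuroxazide control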
NFkB inh 2 = NF-kB reporter inhibitors in human cells, confirmation, counter-screen for STAT3 inhibitor project, cell-based, HEK293T, luciferase, TNF-alpha stimulus | shares compounds with STAT3 inh-1 | TNF-alpha induced | inhibition, % at 5.7 µM | 36% of 1,200 active;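 active = inhibition above the mean of solvent-only control wells plus 3 SD, cutoff set per campaign, cut at about 13% in these data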;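 also: 0% = TNF-alpha with DMSO and 100% = TNF-alpha with MG high control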
STAT1 inh STAT3c = STAT1 reporter inhibitors, IFN-gamma induced, confirmation, counter-screen for STAT3 inhibitor project, cell-based, NIH 3T3, luciferase luminescence | shares compounds with STAT3 inh-1 | NIH 3T3 STAT1-luciferase reporter | inhibition, % at 5.7 µM | 27% of 1,200 active | AID 1317, 2008;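 active = inhibition above the mean plus 3 SD of solvent-only control wells, limit set per screening run, cut at about 16% in these data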;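 also: 0% = DMSO with IFN-gamma and 100% = nifuroxazide control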
Starred values were filed as active, the others as inactive; x = not tested or not shown. In the library only some 1.5% were active in any assay of this set; here they are far more common.

SMILES	STAT1 inh	STAT3 inh-1	PPC-1+TRAIL kill	Lipid droplet	Platelet DG rel	H9c2 TAG inh	STAT3 inh-2	NFkB inh 2	STAT1 inh STAT3c
CS(=O)(=O)Nc1ccc2c(c1)[C@H]1C[C@H](CC(=O)NCc3ccccc3)O[C@H](CO)[C@H]1O2	x	x	x	x	x	20	x	x	x
Cc1ccc([C@@H]2C[C@H]3[C@@H](CN2S(=O)(=O)c2ccc(Cl)cc2)C(=O)C[C@@H](c2ccccc2)N3S(=O)(=O)c2ccc(C)cc2)cc1	x	x	x	x	x	21	x	x	x
N#Cc1c(SCc2nc3ccccc3[nH]2)nc2c(c1C(F)(F)F)CCC2	-18	-89	x	x	x	x	x	x	x
CCOC(=O)c1ccc(NC(=O)c2ccc(C)c(S(=O)(=O)N3CCOCC3)c2)cc1	8	72*	10	x	-2	-6	69*	22*	14
O=C(c1ccccc1F)N1CCN(c2ccc([N+](=O)[O-])c(NCc3cccnc3)c2)CC1	x	x	16	0	-2	-11	x	x	x
c1ccc(-c2noc(CN3CCOCC3)n2)cc1	-17	-4	14	-1	-7	-3	x	x	x
CCCCc1ccc(/C=C(\C#N)C(N)=S)s1	23	44*	-2	10	x	x	42	-14	17*
COc1ccc(NS(=O)(=O)c2ccc(NC(=O)c3ccc(N(C)S(C)(=O)=O)cc3)cc2)c(OC)c1	16	73*	21	3	11	x	84*	26*	24*
COC(=O)N(C)C[C@@H]1OCc2cnnn2CCCC(=O)N([C@H](C)CO)C[C@H]1C	x	x	x	x	x	-3	x	x	x
CCN1CCN(C(=O)c2cc(COc3ccc4ncccc4c3)on2)CC1	22	45*	2	-21	-4	-43	42	12	18*
O=C(Nc1ccc(N2CCN(C(=O)c3ccco3)CC2)c(Cl)c1)c1cc2ccccc2o1	9	48*	21	24	-13	18	48*	11	4
O=C(O)c1cc(N/N=C/c2ccc3c(c2)OCO3)ccc1Cl	19	-16	17	5	14	1	x	x	x
CNc1nc2c(c(=O)n(C)c(=O)n2C)n1Cc1ccccc1	16	55*	-7	x	-5	x	34	13*	18*
COc1ccc(NC(=O)CSc2nnc3c4c(nc(-c5ccccc5)n23)CC(C)(C)OC4)cc1	-3	-7	19	2	13	x	x	x	x
O=C(COc1ccc(Cl)cc1)Nc1ccc(N2CCN(C(=O)c3ccco3)CC2)cc1	15	61*	8	x	-7	x	40	5	8
COc1cc(/C=C(\CCC(=O)O)c2nc3ccccc3s2)ccc1OCC(=O)Nc1c(Cl)cccc1Cl	x	x	x	x	x	6	x	x	x
COc1ccc(CN(C)Cc2nc(Cc3cccc(F)c3)no2)c2cccnc12	25	61*	5	-25	-10	-28	62*	19*	26*
COCCCN(Cc1cc(OC)c(OC)c(OC)c1)C(=S)Nc1cccc(Cl)c1	x	x	x	x	x	-18	x	x	x
CC(=O)Nc1ccc(S(=O)(=O)Oc2ccc(N3C(=O)C4CCCCC4C3=O)cc2)cc1 (stereo unspecified)	17	73*	-17	x	-4	x	61*	20*	19*
COc1cc(OC)nc(Nc2nc(C(N)Cc3ccc(F)cc3)cs2)n1 (stereo unspecified)	x	x	x	x	x	37	x	x	x
CCc1ccc2c(c1)NC(=O)C2(C)Cc1ccccc1C#N (stereo unspecified)	x	x	x	x	x	1	x	x	x
Cc1ccc(C(=O)CSc2nnnn2C(C)C)c(C)c1	30	78*	19	-89	2	-16	49*	22*	-24
O=C(CSC1=NCCS1)Nc1ccnc2ccccc12	32	64*	-4	-84	-3	x	75*	21*	24*
Cc1ccc(-c2nc3ccc([N+](=O)[O-])cc3[nH]2)cc1	31	77*	32	-4	0	-12	32	-15	-127

Compound activity from PubChem.
